Consider two compounds from ChEMBL document CHEMBL1125520, “Improved brain delivery of AZT using a glycosyl phosphotriester prodrug” (1992).

Molecules are shown by their SMILES.

Assay [1] has as its system Mus musculus. In words: In Vivo detection in Mice brains after oral administration of 58.33 mg/kg detected in the form of AZT phosphodiester 2 after 2 hr. It is filed as functional.
In assay [2] the test system is Mus musculus. In words: In Vivo detection in Mice brains after oral administration of 58.33 mg/kg detected in the form of AZT after 24 hr. It counts as functional.
Assay [3] deals with Mus musculus. In words: In Vivo detection in Mice plasma after oral administration of 58.33 mg/kg detected in the form of AZT after 8 hr. It is filed as functional, organism-based. On the set-up: dose 58.33 mg/kg. An outline of the steps:
(§1)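 Male Swiss mice (18–20 g, six weeks old) given the test substance or vehicle ([…]) by gavage as a 3 mM solution (1.5 µmol/mouse). Aortic blood was collected into heparinized tubes at 0.5–48 h and centrifuged at 13000g for 10 min. Plasma was stored at -22 °C and analysed by HPLC. Three mice were used per time point, in triplicate. Values were not corrected for recovery.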

The test system of assay [4] is Mus musculus. Nature of the assay: In Vivo detection of total AZT in Mice plasma after oral administration of 58.33 mg/kg after 0.5 hr. It counts as functional, organism-based. On the set-up: dose 58.33 mg/kg. In outline:
as §1

Assay [5] deals with Mus musculus. Nature of the assay: In Vivo detection in Mice plasma after oral administration of 58.33 mg/kg detected in the form of AZT after 48 hr. Further details: dose 58.33 mg/kg. It counts as functional, organism-based. An outline of the steps:
as §1

Assay [6] relates to Mus musculus. Nature of the assay: In Vivo detection of total AZT in Mice plasma after oral administration of 58.33 mg/kg after 8 hr. It counts as functional, organism-based. Further details: dose 58.33 mg/kg. In outline: as §1
Assay [7] deals with Mus musculus. In words: In Vivo detection in Mice brains after oral administration of 58.33 mg/kg detected in the form of AZT phosphodiester 2 after 48 hr. It counts as functional.
For assay [8], the system named is Mus musculus. Nature of the assay: In Vivo detection of total AZT in Mice plasma after oral administration of 41.63 mg/kg after 4 hr. It counts as functional, organism-based. Further details: dose 41.63 mg/kg. An outline of the steps: as §1
The test system of assay [9] is Mus musculus. Nature of the assay: In Vivo detection in Mice plasma after oral administration of 41.63 mg/kg detected in the form of AZT phosphodiester 2 after 8 hr. It counts as functional, organism-based. Further details: dose 41.63 mg/kg.
In assay [10] the test system is Mus musculus. Nature of the assay: In Vivo detection in Mice brains after oral administration of 41.63 mg/kg detected in the form of AZT 5`-P after 24 hr. It counts as functional.
Assay [11] has as its system Mus musculus. Nature of the assay: In Vivo detection in Mice plasma after oral administration of 41.63 mg/kg detected in the form of AZT after 1 hr. It is filed as functional, organism-based. Further details: dose 41.63 mg/kg.
In assay [12] the test system is Mus musculus. In words: In Vivo detection of total AZT in Mice plasma after oral administration of 41.63 mg/kg after 48 hr. It is filed as functional, organism-based. Further details: dose 41.63 mg/kg. An outline of the steps:
as §1

Assay [13] relates to Mus musculus. In words: In Vivo detection in Mice plasma after oral administration of 41.63 mg/kg detected in the form of AZT 5`-P after 48 hr. It counts as functional, organism-based. Further details: dose 41.63 mg/kg.
The subject of assay [14] is Mus musculus. In words: In Vivo detection in Mice brains after oral administration of 41.63 mg/kg detected in the form of AZT 5`-P after 0.5 hr. It is filed as functional.

For the compound `CCCCCCCCCCCCCCCCOP(=O)(OCCO[C@H]1O[C@H](CO)[C@@H](O)[C@H](O)[C@@H]1O)OCC1OC(n2cc(C)c(=O)[nH]c2=O)CC1N=[N+]=[N-]` (some centres undefined), the Brain content in [1] worked out at 5.2 nmol/g; in [2], 1.4 nmol/g; in assay [7], 3.8 nmol/g. The Plasma content in assay [3] was 8.6 nM ml-1; in assay [4], 13.7 nM ml-1; in [5], 0 nM ml-1; in assay [6], 26.3 nM ml-1.

`Cc1cn([C@H]2C[C@H](N=[N+]=[N-])[C@@H](COP(=O)(O)OCCO[C@H]3O[C@H](CO)[C@@H](O)[C@H](O)[C@@H]3O)O2)c(=O)[nH]c1=O`: the Plasma content is 6.7 nM ml-1 in [8]; 0 nM ml-1 in [9]; 18.3 nM ml-1 in [11]; 17.9 nM ml-1 in assay [12]; 17.9 nM ml-1 in assay [13]. The results for the Brain content in assay [10] and in assay [14] were 56.5 nmol/g and 31 nmol/g, respectively.
